Measured values taken from PMC3358452 (Chemical Research in Toxicology, 2012).
Read-outs that look alike come from different tables or passages of the source.

Experiments:
[1] = assay type: physicochemical
Procedure, shortened: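 Reverse-phase HPLC quantified lactone left after an acidic aqueous solution reached equilibrium at 25 °C. The solution initially held 0.05 M lactone, measured gravimetrically, in 5% by volume acetonitrile. Ionic strength was set with KCl and hydrogen ion concentration varied. Remaining lactone was interpolated from a standard curve; triplicate injections per determination.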

[2] = Lower limit of KO by monitoring disappearance of the lactone multiplets; assay type: physicochemical; conditions: D2O, 1 M DClO4, lactone multiplets monitored to equilibrium
Kinetics of decay = assay type: physicochemical; conditions: for half-life at 0.0013 M: buffered aqueous solution, pH 7, t1/2 for decay
Procedure, shortened: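 The first check was in D2O with 0.005 M DCl, 0.005 M lactone and 0.005 M acetonitrile as internal standard, at 25 °C. Loss of the C-6 1H-NMR resonances at 4.78 ppm was compared with UV decay at 225 nm. The extended UV runs used 220–235 nm, 5% acetonitrile/H2O, ionic strength 1 M (KCl), 25 °C and 0.0013 M lactone. Buffers were formic, acetic, cacodylic and ethylphosphonic.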

pKa of = assay type: physicochemical; conditions: Calculated pKa, 25 °C, buffer 0.05 M, AH/A- = 1.0
Procedure, shortened: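 pH was measured in solutions of the sodium salt of the acid, measured gravimetrically and partially neutralized with HCl. Solutions held 5% by volume acetonitrile, with ionic strength balanced by KCl. […] Mean and SD of duplicates at 25 °C.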

[3] = group 2: AFB1 followed by 1 (1.32 g over 12 weeks), mean ± SEM
[4] = group 3: 1 only (1.32 g over 12 weeks)
[5] = fit of log ko vs pH, 25 °C, ionic strength 1 M (KCl), 5% by volume acetonitrile

In the case of `O=C1COCCO1` [compound 1, 1,4-Dioxan-2-one], the “KOA, equilibrium constant between 1 and carboxylic acid anion 3 and the proton (KOA = Ka × KO)” value ([1]; 25 °C, ionic strength 1M (KCl), 5% by volume acetonitrile) is reported as 0.034 ± 0.002 M, the “Ko, equilibrium constant for lactone 1 and its open-chain acid form” value ([1]; 25 °C, [HCl] 0.05 M, total ionic strength 0.05 M, 5% by volume acetonitrile) is reported as 71 and the “Ko, equilibrium constant for lactone 1 and its open-chain acid form” value ([1]; 25 °C, [HCl] 0.10 M, total ionic strength 1.0 M (KCl), 5% by volume acetonitrile) is reported as 70. For the same compound, the “Ko, equilibrium constant for lactone 1 and its open-chain acid form” value ([1]; 25 °C, [HCl] 0.20 M, total ionic strength 1.0 M (KCl), 5% by volume acetonitrile) was 70, the “KO, equilibrium constant between 1 and hydrolysis product 2” value ([1]; acidic aqueous media, 25 °C, ionic strength 1M (KCl), 5% by volume acetonitrile) was 70 ± 3.5 and the “lactone as percent of the total species at equilibrium” value ([1]; pH = 7) was ~ 3 ×10^−4%. For the same compound, the “KO, lower limit value” [2] was over 50, the “average size of observed GST-P positive foci” value (F344 rat liver; group 2 (AFB1 + 1), data not shown) was over 200 µm and the “Foci per cubic cm (morphometric)” value (F344 rat liver; [3]) was 1190 ± 230. For the same compound, the “Mean Diameter of foci (morphometric)” value (F344 rat liver; [3]) was 210 ± 32 microns, the “Volume % of liver occupied by GST-P positive foci” value (shortened to “Volume % … by GST-P positive foci”) (F344 rat liver; [3]) was 2.1 ± 0.7% and the “diameter of the single focus observed” value (F344 rat liver; group 3 (1 only)) was 65 µm. For the same compound, the “Mean Diameter of foci (morphometric)” value (F344 rat liver; [4]) was 65 microns, the “Volume % … by GST-P positive foci” value (F344 rat liver; [4]) was 0.001% and the “Foci per cubic cm (morphometric)” value (F344 rat liver; group 3: 1 only (1.32 g over 12 weeks), mean ± SEM) was 6.1 ± 6.1. For the same compound, the “Mean Foci Counted (observed)” value (F344 rat liver; group 3: 1 only, gavage 3 days/week for 12 weeks (1.32 g total), mean ± SEM) was 0.1 ± 0.1, the “first order rate constant of decay (NMR)” value (Kinetics of decay; 1H-NMR, D2O, 0.005 M DCl, 25 °C) was 0.017 ± 0.002 min⁻¹ and the “first order rate constant of decay (UV)” value (Kinetics of decay; UV spectrophotometry, D2O, 0.005 M DCl, 25 °C) was 0.016 ± 0.001 min⁻¹. For the same compound, the half-life at 0.0013 M (Kinetics of decay; pH 7) was 2.12 h, the half-life at 0.0013 M (Kinetics of decay; pH = 7.0, 25 °C) was about 2 h and the “factor by which 1 is more reactive toward hydroxide ion than valerolactone” value (Kinetics of decay; comparison with literature rate constant) was ~ 1500. For the same compound, the “kH+, hydrogen ion catalyzed rate constant for solvolysis” value (Kinetics of decay; [5]) was 1.1 (± 0.1) M^−1 min^−1, the “kOH, hydroxide ion catalyzed rate constant” value (Kinetics of decay; [5]) was 4.1 (± 0.3) × 10^4 M^−1 min^−1 and the “kw, water catalyzed (pH-independent) rate constant” value (Kinetics of decay; [5]) was 9.9 (± 0.5) × 10^−4 min^−1.
For `O=C(O)COCCO` [compound 2, 2-(2-hydroxyethoxy) acetic acid], the pKa (pKa of; ionic strength 0.05 M) was 3.43, the pKa (pKa of; ionic strength 0.25 M (KCl)) was 3.36 and the pKa (pKa of; ionic strength 0.35 M (KCl)) was 3.36. For the same compound, the pKa (pKa of; ionic strength 0.45 M (KCl)) was 3.36 and the pKa (pKa of; ionic strength 0.55 M (KCl)) was 3.38.
In the case of aflatoxin B1 [AFB1, reference compound], the “Foci per cubic cm (morphometric)” value (F344 rat liver; rat, in vivo) is reported as 1230 ± 410, the “Mean Diameter of foci (morphometric)” value (F344 rat liver; rat, in vivo) is reported as 227 ± 35 microns and the “Mean Foci Counted (observed)” value (F344 rat liver; rat, in vivo) is reported as 44 ± 8. For the same compound, the “Volume % … by GST-P positive foci” value (F344 rat liver; rat, in vivo) was 3.1 ± 1.0% and the “average size of observed GST-P positive foci” value (F344 rat liver; rat, in vivo) was over 200 µm.
